Screens: PubChem BioAssay, Broad Institute
Vif inh: blocks HIV Vif function | HEK293T cells, Vif self-association by quenched fluorescence, imaging, 24 h | AID 602346 | 0.35% of 340,000 active | inhibition, % at 7.49 µM; in the data active means inhibition above about 50%, passing the limit was not always enough; inconclusive means no clear call, values can overlap the other calls; inactive means below about 31%
CDK5 inh: inhibitors of human CDK5/p35 kinase; Recombinant CDK5/p35, ADP-Glo luminescence, 60 min; Q00535+Q15078; inhibition, % at 10 µM; 0.01% of 330,000 active; AID 488839;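 active means highest replicate inhibition of at least 50% and at least 75% of replicates reaching 50%; inconclusive means only one of the two criteria met; inactive means both criteria failed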;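 further: plate controls were DMSO neutral control for no effect and GW8510 at 10 µM for full effect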
Target sequence (Q00535 whole entry, looked up): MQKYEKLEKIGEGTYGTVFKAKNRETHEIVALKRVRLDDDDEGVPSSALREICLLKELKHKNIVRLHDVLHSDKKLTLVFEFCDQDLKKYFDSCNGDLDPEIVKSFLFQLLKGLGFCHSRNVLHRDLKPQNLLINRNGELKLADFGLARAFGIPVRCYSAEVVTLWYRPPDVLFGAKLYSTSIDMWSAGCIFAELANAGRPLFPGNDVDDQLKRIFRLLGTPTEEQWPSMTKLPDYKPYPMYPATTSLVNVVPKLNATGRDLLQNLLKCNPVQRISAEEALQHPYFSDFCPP
Target sequence (Q15078 whole entry, looked up): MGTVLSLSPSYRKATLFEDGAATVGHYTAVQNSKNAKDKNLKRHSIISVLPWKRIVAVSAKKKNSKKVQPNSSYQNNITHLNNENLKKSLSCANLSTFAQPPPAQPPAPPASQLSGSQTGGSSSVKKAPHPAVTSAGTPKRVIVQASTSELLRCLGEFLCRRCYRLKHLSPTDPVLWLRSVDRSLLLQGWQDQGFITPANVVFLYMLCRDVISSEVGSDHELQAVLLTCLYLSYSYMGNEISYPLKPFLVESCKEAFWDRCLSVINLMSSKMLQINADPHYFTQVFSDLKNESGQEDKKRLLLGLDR
CAL PDZ FP-1: inhibitors of human CAL PDZ peptide binding | purified CAL PDZ, TMR-peptide fluorescence polarization, 1 h | Q9HD26 | inhibition, % at 20 µM | AID 504414 | 0.02% of 330,000 active;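 active means highest replicate inhibition of at least 40%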;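 further: plate controls were DMSO neutral control wells for no effect and unlabeled competitor peptide control wells for full effect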
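System: purified tagged CAL PDZ domain construct (CerCALP). Schedule: 1 h incubation at room temperature before polarization reading. Medium: 25 mM sodium phosphate pH 7.4, 150 mM NaCl, TCEP, IgG, Thesit. Read-out: percent inhibition from loss of millipolarization. Measured by: FP readout, S and P plane fluorescence. Probe or stimulus: fluorescent TMR peptide probe.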
PvdQ inh: blocks Pseudomonas aeruginosa PvdQ acylase activity. AID 488965. purified PvdQ acylase, fluorescence plate reader. 0.063% of 340,000 active. inhibition, % at 10 µM; in the data active means inhibition above about 30%, passing the limit was not always enough; inconclusive means no clear call, values can overlap the other calls;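 further: 0% = vehicle neutral wells and 100% = reference inhibitor wells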
Glyco luc inh: N-linked glycosylation inhibition; 0.23% of 360,000 active; D54 ERlucT glycosylation luciferase reporter, 24 h; percent of 100 nM tunicamycin response; reporter increase, % at 12.5 µM;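 active means mean luciferase reporter signal, scaled so untreated is 0 and the glycosylation-blocking control 100, at or above a set limit in every replicate; inconclusive means mean reaches the limit but not every replicate does; inactive means mean below the limit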;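 further: luciferase carries N-glycosylation sites so blocking glycosylation raises the light; 0% = median of neutral control wells and 100% = median of 100 nM tunicamycin wells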
CAL PDZ FP-2: CAL PDZ (human) peptide binding inhibition. Q9HD26. purified CAL PDZ, TMR-peptide fluorescence polarization, 1 h. inhibition, % at 24.9 µM. 0.92% of 300,000 active;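 active means mean inhibition of at least 30% with at least half of replicates also reaching 30%; inconclusive means no clear call, values can overlap the other calls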;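 further: 0% = DMSO neutral control and 100% = excess unlabeled competitor peptide PRC23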
* hit, by the source's call; ? = inconclusive; / = no result given. Compounds with a hit are over-represented: about 1.4% of the library has one in this group of screens.

SMILES	Vif inh	CDK5 inh	CAL PDZ FP-1	PvdQ inh	Glyco luc inh	CAL PDZ FP-2
COC(=O)c1ccc(NC(=O)c2c(C(=O)Nc3ccccc3)sc3nc(C)cc(=O)n23)cc1	4	-2	-1	-15	0	99*
CC1=C(C(=O)Nc2ccc(CC(=O)NCc3ccccc3C)cc2)SCCO1	0	/	-2	-4	2	-2
CC(=O)c1ccc(Nc2nc(C(N)C3CCCCC3)cs2)cc1 (stereo unspecified)	7	/	/	/	-3	/
Fc1ccc(-c2cn3ccccc3n2)cc1	0	2	-1	24	-14	/
CCOC(=O)c1ccc(-c2c(-c3ccccc3OC)sc3ccc(OC)cc23)cc1F	2	0	-1	6	-3	-1
CNC(=O)C[C@H]1C(=O)N(Cc2ccccc2)C[C@@H]1Cc1ccccc1	2	/	/	/	2	/
O=C(Nc1ccnn1C1CCN(C2CCC2)CC1)c1ccccc1Cl	4	-1	0	-13	1	17
Cc1ccc(OCC(=O)N2CC(C)OC(C)C2)c([N+](=O)[O-])n1 (stereo unspecified)	-4	0	7	-14	1	46*
COc1ccc(C2C(C(=O)c3ccco3)=C(O)C(=O)N2CC2CCCO2)cc1OC (stereo unspecified)	?	1	0	-19	1	52*
Cc1ccc2c(=O)n3c(nc2c1)C(C)NC(=O)c1cccnc1-3 (stereo unspecified)	/	/	/	/	-1	/
O=C(N/N=C/c1ccc(F)cc1)c1sccc1OCc1ccc(F)cc1	/	1	-2	-8	?	-3
Cc1ccc(NC(=O)c2cc(F)c(F)cc2Cl)nc1	5	2	0	-5	-5	-2
Cc1ccc(COC(=O)c2nn(C)c(=O)c3ccccc23)cc1	-15	2	0	-3	13	-1
CCOC(=O)c1cnc2c(ccc3ccccc32)c1NCCCN(C)C	-3	0	-3	-24	98*	-2
CCOc1ccc(C(=O)c2cc([N+](=O)[O-])ccc2N2CCOCC2)cc1	74*	0	0	-10	7	-8
Cc1ccccc1S(=O)(=O)NC(=O)C1(C)CCN1C(=O)CCc1cccs1 (stereo unspecified)	68*	/	/	/	-1	/
COc1ccc(CN2C[C@]3(CO)O[C@@H](CO)C[C@@H]3S2(=O)=O)cc1	4	-2	1	-11	1	3
CCC(C)N(C(=O)c1csnn1)C(C(=O)NC1CCCC1)c1c(F)cccc1Cl (stereo unspecified)	-6	-2	-1	1	-2	1
COc1ccc(CCN(C)C(=O)c2c(C)nn(CC(C)C)c2Cl)cc1OC	17	0	-1	-14	3	104*
CC(=O)NC(CCc1ccc(Cl)c(Cl)c1)c1cccc(O)c(=O)c1 (stereo unspecified)	5	/	/	/	-15	/
Cc1ccc(C(C)C)cc1OCC(=O)Nc1nnc(C2CC2)s1	-14	-1	0	-6	-9	-6
C=CCOc1ccc(C=CC(=O)c2c(O)c(OC)c(OC)c(OC)c2OC)cc1	14	1	0	7	9	-1
CC1CN(S(=O)(=O)c2cccc(C(=O)N3CCC(C(N)=O)CC3)c2)CC(C)O1 (stereo unspecified)	53*	0	0	-8	1	-1
CCCCn1c(O)c(N=Nc2ccccn2)c2ccccc21	-8	1	-3	-6	-5	2
O=C(CNc1cccc([N+](=O)[O-])c1)NCCCc1ccccc1	2	1	0	-8	1	38*
SMILES	Vif inh	CDK5 inh	CAL PDZ FP-1	PvdQ inh	Glyco luc inh	CAL PDZ FP-2
Cc1ccc2ncccc2c1	-4	1	0	2	-1	-6
CC1(C(=O)NS(=O)(=O)c2cccc(OC(F)F)c2)CCN1C(=O)c1ccco1 (stereo unspecified)	59*	/	/	/	1	/
COc1ccc(-c2ccc(C(=O)NCc3cccs3)c3occc23)c(C)c1	-2	/	/	/	-8	/
COc1cccc(NC(=O)CCS(=O)(=O)c2cccs2)c1	17	1	-2	-15	-1	72*
COc1cccc(C(=O)COc2ccc3c(C)cc(=O)oc3c2)c1	-3	1	-1	-14	38*	12
O=c1c2ccccc2nnn1Cc1ccc(F)cc1	3	-2	0	-16	2	0
O=C(CSc1ncccc1C(=O)O)NC1CCCCCCC1	8	-1	-1	-6	0	60*
CCn1nnnc1SCC(=O)c1cc(OC)ccc1OC	0	2	0	-6	1	41*
COc1cc(S(=O)(=O)Nc2cccc(C(=O)O)c2)c(OC)cc1Cl	-4	0	-2	-6	1	-2
CCC(ONc1ccccc1C(F)(F)F)(C(=O)NN(C)C)c1ccccc1 (stereo unspecified)	0	0	1	2	-1	3
Cc1ccccc1C(=O)c1cccn1CC(=O)NC(C)c1ccccc1 (stereo unspecified)	4	/	-1	-4	7	-1
Cc1ccc(S(=O)(=O)N2CCCCC2)cc1NC(=O)c1ccncc1	3	2	-2	-6	0	-6
Cc1cc2nc(C(C)(C)C)c(Cc3ccccc3)n2c(C)c1Br	/	/	/	/	0	/
O=C1C=CC(=O)c2c(O)c(N3CCN(CCOCCO)CC3)c(Br)c(O)c21	72*	5	7	-15	-21	4
COc1ccc2[nH]cc(CCNC(=O)Cc3ccc(F)cc3)c2c1	5	1	-4	-2	0	79*
CC(=O)N1c2ccc(S(=O)(=O)N3CCC(C(=O)Nc4cc(C)ccn4)CC3)cc2CC1C (stereo unspecified)	3	0	-1	-10	0	67*
O=C(Nc1ccc(N2CCCCC2)cc1)c1ccc([N+](=O)[O-])o1	16	1	-3	-3	-8	-2
COc1ccccc1NC(=O)Cn1c([N+](=O)[O-])cnc1C	-5	-1	-4	-8	2	64*
COc1cc(OC)cc(C(=O)N[C@H](C(=O)Nc2ccc3c(c2)OCO3)C(C)C)c1	91*	1	1	4	-2	-14
Nc1nc(NCc2ccc(Cl)cc2)nc(NCCO)c1[N+](=O)[O-]	13	2	-1	-5	9	28
Cc1cccc(/C=N/NC(=O)c2cc(C3CC3)nc3ccccc23)n1	15	2	-2	2	1	0
NC(=O)c1ccc(NC(=O)COC(=O)C2CCN(S(=O)(=O)c3cccs3)CC2)cc1	-8	0	0	-20	0	130*
Cc1ccc(OCC(=O)Nc2c(C)ccc3nsnc23)cc1	-1	0	0	-5	2	52*
